Source: PubChem
APP 5'UTR act – activators of APP 5'UTR luciferase reporter, primary screen, SH-SY5Y cells; SH-SY5Y APP 5'UTR luciferase reporter, luminescence; zero percent = DMSO vehicle wells; activation, % at 2 µM; 1% of 190,000 active;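 active means activation above a set limit, based on mean plus 3 SD of controls, cut at about 140% in these data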
Mdm2 ligase inh – MDM2-luciferase reporter signal enhancers, primary screen, MDM2 E3 ligase inhibitor project, cell-based, luminescence, 1536-well. signal enhancement, % at 5 µM. cell-based MDM2 ubiquitination luciferase reporter, 2 h; 0 = plate control, 100 = twice control, blank-subtracted. 0.11% of 210,000 active. E3 ubiquitin-protein ligase Mdm2 (Homo sapiens), Q00987;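 active means signal enhancement of 30% or more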;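 further: luminescence tracks abundance of the self-degrading MDM2-luciferase fusion protein; higher signal means inhibition of MDM2 E3 ligase activity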
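system = mammalian cells stably expressing self-ubiquitinating, self-degrading MDM2 E3–luciferase fusion | quantity = 2000 cells per well seeded | incubation = 4 h cell settling then 2 h compound exposure, 37 °C | signal = SteadyLite luminescence, 15 min reagent step | benchmarks = plate control and blank wells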
NF-kB expr up – activators of NF-kB expression in neurons, primary screen, cell-based, HTS | human neuronal cells, NF-kB reporter expression; hits give high values | fold change at 12.5 µM | 1.6% of 190,000 active | AID 1239, 2008; in the data active means fold change above about 3.3
PERK inhibitor – block of dimerizer-induced PERK translation repression, primary screen, PERK inhibitor project, CHO PERK-DD cells, SEAP luminescence, HTS; 0.17% of 220,000 active; AID 1416, 2008; CHO PERK-DD fusion, SEAP luminescence translation reporter; inhibition, % at 5.6 µM;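 active means inhibition above the mean inhibition of all tested compounds plus 3 SD, set separately per screening campaign, cut at about 2.9% in these data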;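 further: PERK kinase domain activated by AP20187 dimerizer at 100 nM; 0% = DMSO with dimerizer and 100% = rapamycin at 8.4 µM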
AHR act – AHR activators, primary screen, cell-based, luminescence, luciferase reporter, human. AHR-responsive luciferase reporter cells. activation, % at 5 µM. 2.5% of 320,000 active. AID 2796, 2010; in the data active means activation above about 47%;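 further: 0% = vehicle wells and 100% = reference agonist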
Target sequence (P35869 whole entry, looked up): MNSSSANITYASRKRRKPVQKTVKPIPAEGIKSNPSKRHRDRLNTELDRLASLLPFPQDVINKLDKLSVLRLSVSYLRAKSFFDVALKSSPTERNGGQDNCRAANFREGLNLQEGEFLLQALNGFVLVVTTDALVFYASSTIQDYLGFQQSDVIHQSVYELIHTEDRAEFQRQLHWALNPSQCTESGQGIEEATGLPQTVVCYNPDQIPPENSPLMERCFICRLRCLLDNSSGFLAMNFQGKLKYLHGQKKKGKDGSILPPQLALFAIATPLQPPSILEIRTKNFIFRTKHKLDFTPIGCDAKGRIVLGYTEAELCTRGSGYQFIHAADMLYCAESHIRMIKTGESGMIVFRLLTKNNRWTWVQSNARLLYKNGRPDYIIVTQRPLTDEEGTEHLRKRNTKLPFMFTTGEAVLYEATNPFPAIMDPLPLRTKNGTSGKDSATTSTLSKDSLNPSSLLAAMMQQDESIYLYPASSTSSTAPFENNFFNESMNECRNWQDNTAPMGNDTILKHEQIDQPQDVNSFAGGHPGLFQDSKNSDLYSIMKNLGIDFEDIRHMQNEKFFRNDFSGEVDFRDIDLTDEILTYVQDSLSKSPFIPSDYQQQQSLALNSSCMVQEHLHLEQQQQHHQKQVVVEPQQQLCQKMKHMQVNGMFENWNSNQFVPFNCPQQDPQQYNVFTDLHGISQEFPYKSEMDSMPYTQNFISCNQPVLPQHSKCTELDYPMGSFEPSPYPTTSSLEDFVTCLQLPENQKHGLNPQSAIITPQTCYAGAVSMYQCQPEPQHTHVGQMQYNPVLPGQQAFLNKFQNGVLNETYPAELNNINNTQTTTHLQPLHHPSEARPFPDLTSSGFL
STAT1 act – STAT1 signaling activators, primary screen, cell-based, HTS, luciferase reporter | NIH 3T3 STAT1-luciferase reporter, IFN-gamma, luminescence; 100% = IFN-gamma alone, no compound | activation (% of control), % at 5.5 µM | 2.6% of 200,000 active;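 active means activation above the screen-wide mean activation plus 3 SD, cut at about 130% in these data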;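 further: raw ratio to IFN-gamma control signal so 100% means no change and 0% no light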
An asterisk follows results filed as active. The list is not random: actives were taken first. Their share in the collection is about 4.5%.

Cn1/c(=N/N=C/c2ccc(N3CCOCC3)cc2)sc2ccccc21 was read as APP 5'UTR act 24, Mdm2 ligase inh -2, NF-kB expr up 1.8, PERK inhibitor 2, AHR act 19 and STAT1 act 129*.
Screening COc1ccc(CCNC(=O)[C@H](C)NC(=O)[C@@H]2CSC3c4ccccc4C(=O)N32)cc1 (stereo partly specified) returned AHR act 0.
Cc1ccc2cc(CN(CC3CCCO3)C(=S)Nc3ccccc3)c(=O)[nH]c2c1C (stereo unspecified) was read as APP 5'UTR act -53, Mdm2 ligase inh 1, NF-kB expr up 1.4, PERK inhibitor 0, AHR act 51* and STAT1 act 93.
For O=C(NCc1cccnc1)c1ccc(COc2ccc3c(c2)CCC3)o1 the results were APP 5'UTR act -7, Mdm2 ligase inh -6, NF-kB expr up 0.79, PERK inhibitor 0, AHR act 13 and STAT1 act 106.
Screening CCN(C(=O)/C=C/c1ccc2c(c1)OCO2)c1ccccc1 returned APP 5'UTR act -2, Mdm2 ligase inh 7, NF-kB expr up 1.5, PERK inhibitor -1, AHR act 70* and STAT1 act 109.
Screening COc1cccc(C(=O)NNC(=O)Cc2cccs2)c1 returned APP 5'UTR act 6, Mdm2 ligase inh -30, NF-kB expr up 1.1, PERK inhibitor 1, AHR act 7 and STAT1 act 94.
Screening COc1cccc(C(=O)Nc2ccccc2N2CCCC2)c1 returned APP 5'UTR act -12, Mdm2 ligase inh 2, NF-kB expr up 1.1, PERK inhibitor 0, AHR act 2 and STAT1 act 95.
Screening CCC(C)c1ccc(NC(=S)N2CCN(S(C)(=O)=O)CC2)cc1 (stereo unspecified) returned AHR act 3.
`COc1ccccc1CC(=O)c1ccc(OCc2ccccc2)cc1` gave AHR act 48*.
O=C(NC1CCCCC1)C(c1cccnc1)N(C(=O)c1ccc(Cl)nc1)C1CCCCC1 (stereo unspecified) was read as APP 5'UTR act -25, Mdm2 ligase inh 46*, NF-kB expr up 1, PERK inhibitor 0, AHR act 0 and STAT1 act 98.
Nc1nc(-c2ccc(Cl)cc2)nc(-c2ccc(Cl)cc2)n1 was read as PERK inhibitor 0 and AHR act 70*.
Cc1nc(N)sc1C(=O)N/N=C/c1ccco1 was read as APP 5'UTR act 6, Mdm2 ligase inh -8, NF-kB expr up 1.1, PERK inhibitor 1, AHR act 38 and STAT1 act 105.
For O=C(Cc1ccsc1)NCC(=O)Nc1ccccc1Br the results were AHR act -1.
Screening COc1ccccc1N(/N=C1\Sc2ccccc2C1=O)C(C)=O returned PERK inhibitor 0 and AHR act 39.
Screening COc1ccc(C)cc1Nc1n[n+](-c2ccccc2)c(-c2ccc(C(=O)O)cc2)s1 returned AHR act 48*.
`O=C(Nc1ccon1)c1ccc2c(c1)OCO2` gave APP 5'UTR act 4, Mdm2 ligase inh -4, NF-kB expr up 1.3, PERK inhibitor 1, AHR act 16 and STAT1 act 112.
COC(=O)c1ccc(/C=N/Nc2nc(-c3ccccc3)cs2)cc1 was read as APP 5'UTR act 1, Mdm2 ligase inh 4, NF-kB expr up 1.2, PERK inhibitor 1, AHR act 50* and STAT1 act 106.
Cc1ccc2nc(SCc3nnc(-c4cccs4)o3)[nH]c2c1 was read as APP 5'UTR act 2, Mdm2 ligase inh 2, NF-kB expr up 0.9, PERK inhibitor 0, AHR act 60* and STAT1 act 100.
Screening O=C(c1cc2c(=O)n3ccccc3nc2s1)N1CCOCC1 returned APP 5'UTR act 45, Mdm2 ligase inh -14, NF-kB expr up 2, PERK inhibitor 0, AHR act 13 and STAT1 act 131*.
For O=C(CCSc1ccccc1)Nc1nc2c(s1)COc1ccccc1-2 the results were APP 5'UTR act -8, Mdm2 ligase inh -10, NF-kB expr up 1.1, PERK inhibitor 1, AHR act 52* and STAT1 act 99.
For Cn1ncc([N+](=O)[O-])c1C(=O)Nc1ccc(-c2ccccc2)cc1 the results were AHR act 73*.
For Nc1[nH]n2c(=O)c3c(nc2c1N=Nc1ccc(Cl)cc1)CCCC3 the results were APP 5'UTR act -4, Mdm2 ligase inh -11, NF-kB expr up 0.83, PERK inhibitor 1, AHR act 57* and STAT1 act 106.
For Cn1c(C(=O)NCC2CCCO2)cc2c(=O)n(C)c3ccccc3c21 (stereo unspecified) the results were APP 5'UTR act -3, Mdm2 ligase inh -3, NF-kB expr up 1.1, PERK inhibitor -1, AHR act 49* and STAT1 act 97.
CC(C)(C)NC(=O)C(=O)NCCC1=CCCCC1 was read as APP 5'UTR act 26, Mdm2 ligase inh 1, NF-kB expr up 1.4, PERK inhibitor 0, AHR act 1 and STAT1 act 109.
`Cc1cc(C)c(NC(=O)Cn2nnc(C(=O)NCc3ccc4c(c3)OCO4)c2N)c(C)c1` gave AHR act 3.
N#CCC(=O)Nc1ccc(C(=O)OCC(=O)c2ccc3c(c2)OCCO3)cc1 was read as APP 5'UTR act 112, Mdm2 ligase inh -29, NF-kB expr up 4.6*, PERK inhibitor 0, AHR act -4 and STAT1 act 116.
Screening CCOC(=O)[C@H]1[C@H]2COc3ccc(OC)cc3[C@@H]2N2C(=O)[C@H](C)NC(=O)[C@@]12C returned AHR act 0.
Screening Cc1cccc(-n2ncc3c(N4CCC(C)CC4)ncnc32)c1 returned APP 5'UTR act 58, Mdm2 ligase inh -23, NF-kB expr up 4.3*, PERK inhibitor 1, AHR act -6 and STAT1 act 143*.
For O=C(Nc1ccccc1O)c1ccccc1O the results were APP 5'UTR act 11, Mdm2 ligase inh 18, NF-kB expr up 1, PERK inhibitor 0, AHR act 131* and STAT1 act 103.
